Measurements as given in ChEMBL document CHEMBL1759837, “Studies on chemical modification and biology of a natural product, gambogic acid (III): determination of the essential pharmacophore for biological activity” (Eur J Med Chem, 2011).
The source made the active and inactive calls. No cut-off for these calls is given here.

Legend:
HepG2 [1] = assay: Cell cycle arrest in human HepG2 cells assessed as accumulation at G2/M phase at 4 uM after 24 hrs using propidium iodide by Flow cytometry; assay type: functional, cell-based
Method in brief: (§1)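 HepG2 cells synchronised by 24 h serum starvation, then treated 24 h at 1, 2 or 4 µM. Cells fixed overnight in 70% ethanol at 4 °C and stained 15 min at 37 °C in the dark with hypotonic PI solution (0.1% sodium citrate, 0.1% Triton X-100, 0.05 mg/ml PI, 0.01 mg/ml RNase). DNA content measured by flow cytometry.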

Mus musculus [2] = assay: Toxicity in Kunming mouse xenografted with human HepG2 cells assessed as change in body weight at 12.5 mg/kg, iv administered 24 hrs after tumor implantation one dose per two day for total of four treatment measured after 24 hrs last postdose (reference value: 20.20 +/- 1.99 g); assay type: organism-based; design: dose 12.5 mg/kg, route intravenous; conditions: in vivo
HepG2 [3] = assay: Induction of apoptosis in human HepG2 cells assessed as pre-necrotic cells at 2 uM after 24 hrs using annexin V-propidium iodide staining by flow cytometry (reference value: 0.5%); assay type: functional
HepG2 [4] = assay: Induction of apoptosis in human HepG2 cells assessed as appearance of apoptotic bodies at 1 to 4 uM after 24 hrs using DAPI staining by fluorescent microscopy; assay type: functional, cell-based
Method in brief: (§2)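 HepG2 cells seeded at 1 × 10⁵ cells/well and treated 24 h at 1, 2 or 4 µM. Living cells first viewed under inverted light microscope (×200). Cells then fixed 20 min in 4% paraformaldehyde, stained 10 min with DAPI (1 mg/ml) and examined by fluorescence microscopy (×400, 340 nm excitation) for nuclear changes and apoptotic bodies.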

HepG2 [5] = assay: Induction of apoptosis in human HepG2 cells assessed as viable cells at 4 uM after 24 hrs using annexin V-propidium iodide staining by flow cytometry (reference value: 93.2%); assay type: functional; conditions: HepG2, 24 h, read-out: Activity
HepG2 [6] = assay: Cell cycle arrest in human HepG2 cells assessed as accumulation at G2/M phase at 2 uM after 24 hrs using propidium iodide by Flow cytometry; assay type: functional, cell-based; method in brief: as §1
HepG2 [7] = assay: Induction of apoptosis in human HepG2 cells assessed as appearance of necrosis at 4 uM after 24 hrs by light microscopy; assay type: functional, cell-based; method in brief: as §2
HepG2 [8] = assay: Induction of apoptosis in human HepG2 cells assessed as pre-necrotic cells at 4 uM after 24 hrs using annexin V-propidium iodide staining by flow cytometry (reference value: 0.5%); assay type: functional
HepG2 [9] = assay: Induction of apoptosis in human HepG2 cells assessed as early apoptotic cells at 4 uM after 24 hrs using annexin V-propidium iodide staining by flow cytometry (reference value: 3%); assay type: functional
HepG2 [10] = assay: Induction of apoptosis in human HepG2 cells assessed as induction of cell integrity at 1 uM after 24 hrs by light microscopy; assay type: functional, cell-based; method in brief: as §2
HepG2 [11] = assay: Induction of apoptosis in human HepG2 cells assessed as early apoptotic cells at 1 uM after 24 hrs using annexin V-propidium iodide staining by flow cytometry (reference value: 3%); assay type: functional
HepG2 [12] = assay: Induction of apoptosis in human HepG2 cells assessed as effect on bax protein expression at 1 uM after 24 hrs by Western blot analysis; assay type: functional, cell-based
Method in brief: (§3)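 HepG2 cells treated 24 h at 1, 2 or 4 µM. Lysed in Tris-Cl pH 6.8 buffer containing SDS, glycerol, β-mercaptoethanol, PMSF and aprotinin; cleared at 12 000 × g, 15 min, 4 °C. Protein measured by BCA. Samples run on 15% SDS-PAGE, transferred to PVDF, probed overnight at 4 °C with primary antibodies against bcl-2, bax and pro-caspase-3, then IRDye 800 secondary 1 h at 37 °C.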

HepG2 [13] = assay: Induction of apoptosis in human HepG2 cells assessed as effect on bax protein expression at 2 uM after 24 hrs by Western blot analysis; assay type: functional, cell-based; method in brief: as §3
HepG2 [14] = assay: Induction of apoptosis in human HepG2 cells assessed as decrease in bcl-2 expression at 4 uM after 24 hrs by Western blot analysis; assay type: functional, cell-based; method in brief: as §3
BGC-823 = assay: Antiproliferative activity against human BGC823 cells after 24 hrs by MTT assay; assay type: functional, cell-based; conditions: BGC-823, 24 h
Method in brief: (§4)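 Cells grown at 37 °C in humidified 5% CO2 with benzylpenicillin and streptomycin. Compounds came from 0.01 mol/L DMSO stocks and were tested at eight two-fold dilutions in triplicate, with medium-only controls, for 24 h. MTT absorbance was read at 570 nm. Survival = A_treatment/A_control × 100. IC50 is the concentration giving 50% viability inhibition, as the mean of two separate experiments.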

[15] = system: Heps hepatoma (Mus musculus); assay: Antitumor activity against murine Heps hepatoma cells transplanted in Kunming mouse assessed as tumor growth inhibition at 25 mg/kg, iv administered 24 hrs after tumor implantation one dose per two day for total of four treatment measured after 24 hrs last postdose relative to control
MCF7 = assay: Antiproliferative activity against human MCF7 cells after 24 hrs by MTT assay; assay type: functional, cell-based; conditions: MCF7, 24 h; method in brief: as §4
HepG2 [16] = assay: Induction of apoptosis in human HepG2 cells assessed as early apoptotic cells at 2 uM after 24 hrs using annexin V-propidium iodide staining by flow cytometry (reference value: 3%); assay type: functional
HepG2 [17] = assay: Induction of apoptosis in human HepG2 cells assessed as viable cells at 1 uM after 24 hrs using annexin V-propidium iodide staining by flow cytometry (reference value: 93.2%); assay type: functional; conditions: HepG2, 24 h, read-out: Activity
HepG2 [18] = assay: Induction of apoptosis in human HepG2 cells assessed as decrease in pro-caspase-3 expression at 1 uM after 24 hrs by Western blot analysis; assay type: functional, cell-based; method in brief: as §3
HepG2 [19] = assay: Induction of apoptosis in human HepG2 cells assessed as late apoptotic cells at 4 uM after 24 hrs using annexin V-propidium iodide staining by flow cytometry (reference value: 3.4%); assay type: functional
Mus musculus [20] = assay: Toxicity in Kunming mouse xenografted with human HepG2 cells assessed as irritation on vein vascular at 12.5 to 50 mg/kg, iv administered 24 hrs after tumor implantation one dose per two day for total of four treatment measured after 24 hrs last postdose; assay type: organism-based; design: dose 12.5-50 mg/kg, route intravenous; conditions: in vivo
HepG2 [21] = assay: Induction of apoptosis in human HepG2 cells assessed as viable cells at 2 uM after 24 hrs using annexin V-propidium iodide staining by flow cytometry (reference value: 93.2%); assay type: functional; conditions: HepG2, 24 h, read-out: Activity

`CC(C)=CCC12OC(C)(C)C3CC(C=C4C(=O)c5c(O)cccc5OC431)C2=O` (stereo not drawn) was tested, and the Activity (HepG2 [1]) was “Active”, the Activity (Mus musculus [2]) was 26.3 g and the Activity (HepG2 [3]) was 1.1%. The Activity (HepG2 [4]) was “Active”, the viability at 4 µM (HepG2 [5]) was 68.2% and the Activity (HepG2 [6]) was “Active”. For the same compound, the Activity (HepG2 [7]) was “Active”, the Activity (HepG2 [8]) was 1.1% and the Activity (HepG2 [9]) was 23.3%. The Activity (HepG2 [10]) was “Active”, the Activity (HepG2 [11]) was 8.1% and the Activity (HepG2 [12]) was “inactive”. For the same compound, the Activity (HepG2 [13]) was “inactive”, the Activity (HepG2 [14]) was “Active” and the IC50 (BGC-823) was 3.59 µM. For the same compound, the inhibition in vivo at 25 mg/kg [15] was 32.3%, the IC50 (MCF7) was 9.16 µM and the Activity (HepG2 [16]) was 18.9%. For the same compound, the viability at 1 µM (HepG2 [17]) was 86.3%, the Activity (HepG2 [18]) was “Active” and the Activity (HepG2 [19]) was 7.4%. The Activity (Mus musculus [20]) was “Non-toxic” and the viability at 2 µM (HepG2 [21]) was 71.9%.
